Measured values of several laboratories.
Lines come from different studies, so protocols differ.

SMILES	target or system	read-out	technique	strain	time	quantity	result
COc1ccc2c(c1)c(=O)c(C(=O)N/N=C/c1ccc([N+](=O)[O-])s1)cn2Cc1ccccc1	Trypanosoma brucei	parasite growth	resazurin		72 h	EC50	0.41 µM
Cc1cc(C)c(C#N)c(SCC(=O)c2ccccn2)n1	Trypanosoma brucei	parasite growth	resazurin			EC50	> 64 µM
Cc1[nH]c(C(=O)Nc2ccc(C(=O)NCC(=O)O)cc2N2CCNCC2)c(Cl)c1Cl.Cl	Enterococcus faecium	microbial growth	broth dilution	ATCC35667		MIC	> 32 µg/mL
Nc1ccc(/C=C/C(=O)N2CCc3c(oc4c(-c5ccc(F)cc5)cc(-c5ccc(C(=O)N6C[C@@H]7[C@H](C6)C7(F)F)nn5)cc34)C2)cn1	CFPAC-1	cell growth or viability	CCK-8		72 h	IC50	> 20 µM
Cl.N[C@@H]1CCN(c2cc(C(=O)NCC(=O)O)ccc2NC(=O)c2cc(Br)c(Br)[nH]2)C1	Enterococcus faecium	microbial growth	broth dilution	ATCC35667		MIC	> 32 µg/mL
C=CC(=O)NC1CCN(c2ncc3ncnc(Nc4ccc(Oc5ccc6c(c5)ncn6C)c(C)c4)c3n2)CC1	DoTc2-4510	cell growth or viability				EC50	5.24 µM
Nc1ccc(/C=C/C(=O)NCc2cc3cc(-c4ccc(C(=O)N5CCC(F)(F)CC5)cc4)cc(-c4ccc(F)cc4)c3o2)cn1	CFPAC-1	cell growth or viability	CCK-8		72 h	IC50	> 20 µM
Cc1ccc(Cn2cc(C(=O)NN)c(=O)c3cc(Oc4ccccc4)ccc32)cc1	Trypanosoma brucei	parasite growth		RHODESIENSE		EC50	0.5 µM
Cn1nnc(-c2cccnc2SCC(=O)c2ccc(F)cc2)n1	Trypanosoma brucei	parasite growth	resazurin	RHODESIENSE		EC50	> 64 µM
CC(C)(C)OC(=O)N1CCN(c2cc(C(=O)NCC(=O)O)ccc2NC(=O)c2cc(Br)c(Br)[nH]2)CC1	Enterococcus faecium	microbial growth	broth dilution	ATCC35667		MIC	> 32 µg/mL
O=C(O)c1ccc2c(c1)nc(Nc1cccc(Cl)c1)c1ccncc12	SK-MES-1	cell growth or viability	crystal violet		48 h	IC50	4.6 µM
Cc1cc(C)c(C#N)c(SCC(=O)Nc2ccccc2)n1	Trypanosoma brucei	parasite growth	resazurin			EC50	> 64 µM
Cc1[nH]c(C(=O)Nc2ccc(C(=O)NCC(=O)O)cc2N2CC[C@H](N)C2)c(Cl)c1Cl.Cl	Enterococcus faecium	microbial growth	broth dilution	ATCC35667		MIC	> 32 µg/mL
COc1ccnc(SCC(=O)c2ccccc2)c1C#N	Trypanosoma brucei	parasite growth	resazurin			EC50	> 64 µM
N=C(N)c1ccc(OCCCCCOc2ccc(C(=N)N)cc2)cc1	Trypanosoma brucei	parasite growth	resazurin		72 h	EC50	0.005 µM
